Source: PubChem BioAssay
Jurkat NFkB inh = inhibitors of the PMA/ionomycin-induced NF-kB reporter in Jurkat cells | PMA/ionomycin-induced NF-kB luciferase reporter, luminescence | inhibition, % at 4 µM | 0.53% of 330,000 active | AID 435003; in the data active means inhibition above about 50%
697 NFkB inh = lowers PMA/ionomycin-induced NF-kB signal in 697 B cells | 697 B-cell NF-kB luciferase reporter, 16 h | inhibition, % at 4 µM | 0.33% of 330,000 active | AID 435022; in the data active means inhibition above about 35%
CHOP UPR activ = apoptotic UPR (CHOP) activation | 0.34% of 330,000 active | AID 449763 | CHO-CHOP luciferase reporter, luminescence; percent of tunicamycin response over DMSO baseline | activation, % at 10 µM;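 active means at 10 µM dose, activation of 40% or more, normalized to positive control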;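 further: 100% = tunicamycin at 10 µg/mL and 0% = DMSO alone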
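Assay system: CHO cells with stable CHOP pathway luciferase reporter; Buffer or medium: F12 plus 10% serum; Times: 16-18 h cell attachment, then 6 h compound exposure, 37 °C; Signal: luciferase luminescence; Read-out basis: percent activation relative to tunicamycin control; Control set: tunicamycin high control, DMSO low control.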
CRFR2-BP antag = CRF-BP/CRF-R2 complex antagonism; AID 588475; inhibition, % at 11.8 µM; HEK293 CRF-R2/CRF-BP, CRF-induced calcium fluorescence; 0.59% of 350,000 active;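 active means inhibition of the ligand-induced calcium signal above about 50% at the single tested concentration, limit read from the data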
UPR XBP1 act = activators of adaptive arm of unfolded protein response (XBP1) | CHO-XBP1 luciferase reporter, IRE1-XBP1 UPR activation, luminescence; percent of tunicamycin response, DMSO as zero | activation, % at 20 µM | 0.33% of 330,000 active;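 active means versus positive control, 20 µM dose yields 30% or more activation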;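 further: 100% = tunicamycin at 10 µg/mL and 0% = DMSO only wells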
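assay system = CHO-XBP1 luciferase reporter cells | amount = 1000 cells/well | buffer or medium = F12 plus 10% FBS | compound dosing = single point, 20 µM final compound, 1% DMSO | incubation = 16-18 h cell attachment at 37 °C, then 6 h compound exposure | detection = Steady-Glo luminescence read | controls = tunicamycin 10 µg/mL and vehicle-only wells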
XBP1 UPR conf = confirmation of adaptive unfolded protein response (XBP1) activators; shares compounds with UPR XBP1 act; CHO-XBP1 IRE1-XBP1 luciferase reporter, luminescence; activation, % at 20 µM; 63% of 1,000 active; AID 485299;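 active means reporter signal at least 30% of the positive control's activation in two or more of four replicate wells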;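 further: plate controls were DMSO negative control for no effect and tunicamycin 10 µg/mL positive control for full effect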
* marks the source's active call; other numbers are inactive results; . = not tested or not shown. Compounds with a hit are over-represented: about 1.8% of the library has one in this group of screens.

SMILES | Jurkat NFkB inh | 697 NFkB inh | CHOP UPR activ | CRFR2-BP antag | UPR XBP1 act | XBP1 UPR conf
COc1ccc(C(=O)OCC(=O)Nc2sccc2C(N)=O)cc1OC | -5 | -18 | 2 | 6 | 11 | .
CCOc1ccccc1/C=N/NC(=O)c1nnn(-c2nonc2N)c1CN1CCC(C)CC1 | 18 | -5 | 1 | 2 | 2 | .
O=C(NC(=S)N1CCCC(C(F)(F)F)C1)c1ccc(F)cc1 (centres undefined) | -39 | -34 | -1 | -6 | 1 | .
COc1cc(S(C)=O)ccc1-c1nc2ncccc2[nH]1 (centres undefined) | 9 | 21 | -1 | -9 | -8 | .
CCN1CCN(c2cc(C)c3cc(NC(=O)c4ccc5c(c4)OCO5)ccc3n2)CC1 | -3 | -2 | 11 | 17 | 24 | .
Nc1nc(-c2ccc(-c3ccccc3)cc2)cs1 | -101 | -232 | 6 | -45 | 4 | .
CC1(C)CC(=O)C(C=Nc2ccc(C(=O)c3ccccc3)cc2N=CC2=C(O)CC(C)(C)CC2=O)=C(O)C1 | 6 | 19 | 20 | -130 | 180* | 268*
COc1cc(/C=N/Nc2nc(Nc3ccc(C)cc3)nc(-n3nc(C)cc3C)n2)cc(OC)c1OC | 39 | 9 | 14 | 28 | 50* | 69*
C[C@H](CO)N1C[C@H](C)[C@@H](CN(C)C(=O)Nc2ccc(C(F)(F)F)cc2)Oc2c(NC(=O)Nc3ccc(C(F)(F)F)cc3)cccc2C1=O | 9 | 26 | 7 | -1 | 37* | 28
Cc1nc(NC(=O)c2cc3c(C)nn(-c4ccccc4)c3s2)sc1C(=O)Nc1ccccc1 | -8 | 4 | 1 | 2 | 49* | 54*
